Paper PMC6923798 (Bioorganic chemistry, 2018)

Tests used:
[1] = system: EKVX; assay: NCI in vitro five dose anticancer assay; format: cell-based, human; conditions: 48 h
[2] = system: HOP-92; assay: NCI in vitro five dose anticancer assay; format: cell-based, human
[3] = system: NCI-H23; assay: NCI in vitro five dose anticancer assay; format: cell-based, human
[4] = system: NCI-H322M; assay: NCI in vitro five dose anticancer assay; format: cell-based, human; conditions: 48 h
[5] = system: NCI-H460; assay: NCI in vitro five dose anticancer assay; format: cell-based, human
[6] = system: COLO 205; assay: NCI in vitro five dose anticancer assay; format: cell-based, human
[7] = system: HCC-2998; assay: NCI in vitro five dose anticancer assay; format: cell-based, human
[8] = system: HCT-116; assay: NCI in vitro five dose anticancer assay; format: cell-based, human
[9] = system: HCT-15; assay: NCI in vitro five dose anticancer assay; format: cell-based, human
[10] = system: KM12; assay: NCI in vitro five dose anticancer assay; format: cell-based, human
[11] = system: SF-295; assay: NCI in vitro five dose anticancer assay; format: cell-based, human
[12] = system: SNB-75; assay: NCI in vitro five dose anticancer assay; format: cell-based, human
[13] = system: U251; assay: NCI in vitro five dose anticancer assay; format: cell-based, human
[14] = system: PC-3; assay: NCI in vitro five dose anticancer assay; format: cell-based, human
[15] = system: DU-145; assay: NCI in vitro five dose anticancer assay; format: cell-based, human
[16] = system: M14; assay: NCI in vitro five dose anticancer assay; format: cell-based, human
[17] = system: SK-MEL-2; assay: NCI in vitro five dose anticancer assay; format: cell-based, human
[18] = system: UACC-257; assay: NCI in vitro five dose anticancer assay; format: cell-based, human
[19] = system: UACC-62; assay: NCI in vitro five dose anticancer assay; format: cell-based, human
[20] = system: OVCAR-4; assay: NCI in vitro five dose anticancer assay; format: cell-based, human
[21] = system: OVCAR-5; assay: NCI in vitro five dose anticancer assay; format: cell-based, human
[22] = system: OVCAR-8; assay: NCI in vitro five dose anticancer assay; format: cell-based, human
[23] = system: NCI/ADR-RES; assay: NCI in vitro five dose anticancer assay; format: cell-based, human; conditions: 48 h
[24] = system: SK-OV-3; assay: NCI in vitro five dose anticancer assay; format: cell-based, human
[25] = system: A498; assay: NCI in vitro five dose anticancer assay; format: cell-based, human
[26] = system: MDA-MB231/ATCC; assay: NCI in vitro five dose anticancer assay; format: cell-based, human
[27] = system: T-47D; assay: NCI in vitro five dose anticancer assay; format: cell-based, human; conditions: 48 h
[28] = system: SR cell line; assay: NCI in vitro one dose anticancer assay; format: cell-based; conditions: Homo sapiens, 48 h, read-out: % growth inhibition
In short: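 NCI protocol. Test compound added once at 10−5 M to ~60 human tumour lines from nine subpanels. Incubated 48 h at 37 °C, 5% CO2, 95% air, 100% relative humidity. Endpoint by sulforhodamine B protein staining with spectrophotometric absorbance. Growth of treated cells reported as percent of untreated cells.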

[29] = system: EGFR, p-EGFR, Src and p-Src in K562 cells; assay: Western blot analysis in K562 cells; format: cell-based, human; conditions: K562 cells, 0.2, 0.8, 1.6 μM, 24 h
In short: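 K562 cells incubated 24 h with test compound at 0.2, 0.8 or 1.6 μM, or DMSO. 50 μg protein resolved on 8 or 10% SDS-PAGE and transferred to PVDF. Blocked 1 h in PBS with 3% non-fat milk, 1% BSA, 0.5% Tween-20. Primary antibody overnight, then HRP-IgG 1 h at room temperature. ECL detection on X-ray film.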

[30] = system: STAT3; assay: STAT3 activation assay; format: cell-based, human; conditions: K-562 cells, 10 μM, 24 h, nuclear extracts
In short: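 K562 cells seeded overnight in 10 cm plates, then given vehicle, test compound (10 μM) or WP1066 (positive control) for 24 h. Nuclear fractions extracted by kit. STAT3 activation measured in nuclear extracts by TransAM STAT3 ELISA per manufacturer. Mean ± SD of three independent experiments, each in triplicate.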

[31] = Non-Small Cell Lung Cancer, five dose, SRB

SMILES: COc1ccc(C=CC(=O)c2ccc(NC(=O)CSc3nnc(-c4cc(OC)c(OC)c(OC)c4)o3)cc2)cc1 [Compound 8v, N-(4-(3-(4-Methoxyphenyl)acryloyl)phenyl)-2-((5-(3,4,5-trimethoxy-phenyl)-1,3,4-oxadiazol-2-yl)thio)acetamide]
- GI50 ([1]; Homo sapiens): 1790 nM
- TGI [1, 31]: 3980 nM
- TGI ([2]; HOP-92, Non-Small Cell Lung Cancer, five dose, 48 h, SRB): 4230 nM
- GI50 ([2]; Homo sapiens, HOP-92, 48 h): 1930 nM
- GI50 ([3]; Homo sapiens, NCI-H23, 48 h): 1880 nM
- TGI ([3]; NCI-H23, Non-Small Cell Lung Cancer, five dose, 48 h, SRB): 3970 nM
- GI50 ([4]; Homo sapiens): 1590 nM
- TGI [4, 31]: 2980 nM
- GI50 ([5]; Homo sapiens, NCI-H460, 48 h): 2000 nM
- TGI ([5]; NCI-H460, Non-Small Cell Lung Cancer, five dose, 48 h, SRB): 3850 nM
- TGI ([6]; COLO 205, Colon Cancer, five dose, 48 h, SRB): 3840 nM
- GI50 ([6]; Homo sapiens, COLO 205, 48 h): 1940 nM
- TGI ([7]; HCC-2998, Colon Cancer, five dose, 48 h, SRB): 3650 nM
- GI50 ([7]; Homo sapiens, HCC 2998, 48 h): 1880 nM
- TGI ([8]; HCT-116, Colon Cancer, five dose, 48 h, SRB): 1940 nM
- GI50 ([8]; Homo sapiens, HCT-116, 48 h): 500 nM
- TGI ([9]; HCT-15, Colon Cancer, five dose, 48 h, SRB): 3220 nM
- GI50 ([9]; Homo sapiens, HCT-15, 48 h): 1630 nM
- GI50 ([10]; Homo sapiens, KM12, 48 h): 1770 nM
- TGI ([10]; KM12, Colon Cancer, five dose, 48 h, SRB): 3400 nM
- GI50 ([11]; Homo sapiens, SF-295, 48 h): 1770 nM
- TGI ([11]; SF-295, CNS cancer, five dose, 48 h, SRB): 3350 nM
- GI50 ([12]; Homo sapiens, SNB-75, 48 h): 1470 nM
- TGI ([12]; SNB-75, CNS cancer, five dose, 48 h, SRB): 3150 nM
- GI50 ([13]; Homo sapiens, U-251, 48 h): 1680 nM
- TGI ([13]; U251, CNS cancer, five dose, 48 h, SRB): 3180 nM
- GI50 ([14]; Homo sapiens, PC-3, 48 h): 1750 nM
- TGI ([14]; PC-3, Prostate Cancer, five dose, 48 h, SRB): 3300 nM
- TGI ([15]; DU-145, Prostate Cancer, five dose, 48 h, SRB): 3210 nM
- GI50 ([15]; Homo sapiens, DU-145, 48 h): 1750 nM
- GI50 ([16]; Homo sapiens, M14, 48 h): 1600 nM
- TGI ([16]; M14, Melanoma, five dose, 48 h, SRB): 3300 nM
- GI50 ([17]; Homo sapiens, SK-MEL-2, 48 h): 1790 nM
- TGI ([17]; SK-MEL-2, Melanoma, five dose, 48 h, SRB): 4820 nM
- GI50 ([18]; Homo sapiens, UACC-257, 48 h): 2160 nM
- TGI ([18]; UACC-257, Melanoma, five dose, 48 h, SRB): 4690 nM
- GI50 ([19]; Homo sapiens, UACC-62, 48 h): 1730 nM
- TGI ([19]; UACC-62, Melanoma, five dose, 48 h, SRB): 3430 nM
- GI50 ([20]; Homo sapiens, OVCAR-4, 48 h): 2000 nM
- TGI ([20]; OVCAR-4, Ovarian Cancer, five dose, 48 h, SRB): 4620 nM
- GI50 ([21]; Homo sapiens, OVCAR-5, 48 h): 1720 nM
- TGI ([21]; OVCAR-5, Ovarian Cancer, five dose, 48 h, SRB): 3300 nM
- GI50 ([22]; Homo sapiens, OVCAR-8, 48 h): 2320 nM
- TGI ([22]; OVCAR-8, Ovarian Cancer, five dose, 48 h, SRB): 5730 nM
- GI50 ([23]; Homo sapiens): 2420 nM
- TGI ([23]; Ovarian Cancer, five dose, SRB): 7030 nM
- GI50 ([24]; Homo sapiens, SK-OV-3, 48 h): 2420 nM
- TGI ([24]; SK-OV-3, Ovarian Cancer, five dose, 48 h, SRB): 5680 nM
- TGI ([25]; A498, Renal Cancer, five dose, 48 h, SRB): 23600 nM
- GI50 ([25]; Homo sapiens, A498, 48 h): 11000 nM
- GI50 ([26]; Homo sapiens, MDA-MB-231, 48 h): 1820 nM
- TGI ([26]; MDA-MB231/ATCC, Breast cancer, five dose, 48 h, SRB): 3500 nM
- GI50 ([27]; Homo sapiens, T47D): 2050 nM
- TGI ([27]; T-47D, Breast cancer, five dose, SRB): 5080 nM
- inhibition at 10 µM [28]: 32.9 to 160%
- protein expression levels of p-EGFR, EGFR, p-Src and Src [29]: downregulated
- inhibition of STAT3 activation [30]: most effective
